ChEMBL document CHEMBL1123947, “Design, structure-activity, and molecular modeling studies of potent renin inhibitory peptides having N-terminal Nin-For-Trp (Ftr): angiotensinogen congeners modified by P1-P1' Phe-Phe, Sta, Leu psi[CH(OH)CH2]Val or leu psi[CH2NH]Val substitutions” (J Med Chem, 1988)
Numbered stars: 1 amine (or outer) side, 2 acyl side, 3 side chain; on linkers, the order of the positions; unused ones are H or OH. Square brackets hold non-standard residues; d marks the D form. Peptide text beside a SMILES is read from it. * marks the point of attachment. ξ: configuration not given here. Sta(3ξ) = CC(C)C[C@H](N[*:1])C(O)CC(=O)[*:2]; X4 = CC(C)C[C@H](N*)C(O)C[C@H](C(N)=O)C(C)C; X5 = CC(C)C[C@@H](CN[C@H](C(N)=O)C(C)C)N*; X1 = CC(C)CC(N[*:1])C(O)CC(=O)[*:2]; X3 = CC(C)CC(N[*:1])C(O)C(=O)[*:2]; Ile(3ξ) = CCC(C)[C@H](N)C(=O)O; X2 = CC(C)CC(N*)C(O)CC(N)=O; Cbz = O=C(OCc1ccccc1)*; Boc = CC(C)(C)OC(=O)*; For = O=C*

Legend:
Renin = target: T1, Renin (Homo sapiens, UniProt P00797); assay: In vitro inhibitory activity against human plasma renin; type: cell-free
T1 sequence (P00797 whole entry): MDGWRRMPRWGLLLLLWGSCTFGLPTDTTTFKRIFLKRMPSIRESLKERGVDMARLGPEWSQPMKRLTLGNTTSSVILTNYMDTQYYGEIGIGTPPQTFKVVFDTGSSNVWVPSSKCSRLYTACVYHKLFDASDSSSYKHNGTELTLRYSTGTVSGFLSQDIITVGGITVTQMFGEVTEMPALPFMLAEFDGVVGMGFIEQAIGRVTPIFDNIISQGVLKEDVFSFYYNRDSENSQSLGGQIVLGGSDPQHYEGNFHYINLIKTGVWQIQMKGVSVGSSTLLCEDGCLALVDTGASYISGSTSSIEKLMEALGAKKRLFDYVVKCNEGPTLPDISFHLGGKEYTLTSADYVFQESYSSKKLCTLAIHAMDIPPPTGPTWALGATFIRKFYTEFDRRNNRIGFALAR
How it was run: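 Reconstituted lyophilized human plasma with 0.1% EDTA, plus PMSF and maleate buffer (pH 6.0). Inhibitor added in 1.0% Tween 80/water vehicle. Angiotensin I generated for 90 min at 37 °C and measured by RIA.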

Renin (Sus scrofa) = assay: In vitro inhibitory activity towards porcine kidney renin

IC50 (Renin) [nM]	IC50 (Renin (Sus scrofa)) [nM]	Structure (SMILES)
21	–	CC(=O)N[C@@H](Cc1cn(C=O)c2ccccc12)C(=O)N1CCC[C@H]1C(=O)N[C@@H](Cc1ccccc1)C(=O)N[C@@H](Cc1c[nH]cn1)C(=O)N[C@H](CN[C@H](C(N)=O)C(C)C)CC(C)C (Ac-W(For)PFH-X5)
6.8	–	CC[C@H](C)[C@H](NC(=O)CC(O)[C@H](CC(C)C)NC(=O)[C@H](Cc1cnc[nH]1)NC(=O)[C@H](Cc1ccccc1)NC(=O)[C@@H]1CCCN1C(=O)[C@H](Cc1cnc[nH]1)NC(C)=O)C(N)=O (some centres undefined) (Ac-HPFH[Sta(3ξ)]I-NH2)
~100000	–	CC(=O)N[C@H](Cc1c[nH]cn1)C(=O)N1CCC[C@H]1C(=O)N[C@@H](Cc1ccccc1)C(=O)N[C@@H](Cc1ccccc1)C(=O)N[C@H](C(=O)N[C@@H](Cc1cn(C=O)c2ccccc12)C(N)=O)C(C)C
31	–	CCC(C)[C@H](NC(=O)CC(O)C(CC(C)C)NC(=O)[C@H](Cc1c[nH]cn1)NC(=O)[C@H](Cc1ccccc1)NC(=O)[C@@H]1CCCN1C=O)C(N)=O (some centres undefined) (For-PFH[X1][Ile(3ξ)]-NH2)
5000	–	CC(=O)N[C@H](Cc1c[nH]c2ccccc12)C(=O)N1CCC[C@H]1C(=O)N[C@@H](Cc1ccccc1)C(=O)N[C@@H](Cc1c[nH]cn1)C(=O)N[C@@H](Cc1ccccc1)C(=O)N[C@@H](Cc1ccccc1)C(=O)N[C@H](C(=O)N[C@@H](Cc1cn(C=O)c2ccccc12)C(N)=O)C(C)C
1.6	–	CC[C@H](C)[C@H](NC(=O)CC(O)[C@H](CC(C)C)NC(=O)[C@H](Cc1c[nH]cn1)NC(=O)[C@H](Cc1ccccc1)NC(=O)[C@@H]1CCCN1C(=O)[C@H](Cc1c[nH]c2ccccc12)NC(C)=O)C(N)=O (some centres undefined) (Ac-WPFH[Sta(3ξ)]I-NH2)
0.38	–	CC(=O)N[C@@H](Cc1cn(C=O)c2ccccc12)C(=O)N1CCC[C@H]1C(=O)N[C@@H](Cc1ccccc1)C(=O)N[C@@H](Cc1cnc[nH]1)C(=O)NC(CC(C)C)C(O)CC(=O)N[C@H](C(=O)N[C@@H](Cc1cn(C=O)c2ccccc12)C(N)=O)C(C)C (some centres undefined) (Ac-W(For)PFH[X1]VW(For)-NH2)
> 100000	–	CC(=O)N[C@@H](Cc1c[nH]cn1)C(=O)N[C@@H](Cc1ccccc1)C(=O)N[C@@H](Cc1cn(C=O)c2ccccc12)C(=O)N[C@@H](Cc1ccccc1)C(=O)N[C@@H](Cc1ccccc1)C(=O)N[C@H](C(=O)N[C@@H](Cc1cn(C=O)c2ccccc12)C(N)=O)C(C)C (Ac-HFW(For)FFVW(For)-NH2)
0.53	–	CC(=O)N[C@@H](Cc1cn(C=O)c2ccccc12)C(=O)N1CCC[C@H]1C(=O)N[C@@H](Cc1ccccc1)C(=O)N[C@@H](Cc1c[nH]cn1)C(=O)NC(CC(C)C)C(O)CC(=O)N[C@H](C(N)=O)C(C)C (some centres undefined) (Ac-W(For)PFH[X1]V-NH2)
10	–	CC[C@H](C)[C@H](NC(=O)[C@@H](NC[C@H](CC(C)C)NC(=O)[C@H](Cc1c[nH]cn1)NC(=O)[C@H](Cc1ccccc1)NC(=O)[C@@H]1CCCN1C(=O)[C@H](Cc1c[nH]cn1)NC(=O)[C@@H]1CCCN1)C(C)C)C(=O)N[C@@H](Cc1c[nH]cn1)C(=O)N[C@@H](CCCCN)C(=O)O
> 100000	–	CC(=O)N[C@@H](Cc1cn(C=O)c2ccccc12)C(=O)N1CCC[C@H]1C(=O)N[C@@H](Cc1ccccc1)C(=O)N[C@@H](Cc1c[nH]cn1)C(=O)N[C@@H](Cc1ccccc1)C(=O)N[C@@H](Cc1ccccc1)C(N)=O (Ac-W(For)PFHFF-NH2)
3.8	–	CC(=O)N[C@@H](Cc1cn(C=O)c2ccccc12)C(=O)N1CCC[C@H]1C(=O)N[C@@H](Cc1ccccc1)C(=O)N[C@@H](Cc1cnc[nH]1)C(=O)NC(CC(C)C)C(O)CC(N)=O (some centres undefined) (Ac-W(For)PFH-X2)
0.1	–	CC[C@H](C)[C@H](NC(=O)CC(O)[C@H](CC(C)C)NC(=O)[C@H](Cc1cnc[nH]1)NC(=O)[C@H](Cc1ccccc1)NC(=O)[C@@H]1CCCN1C(=O)[C@H](Cc1cn(C=O)c2ccccc12)NC(C)=O)C(N)=O (some centres undefined)
0.11	–	CC[C@H](C)[C@H](NC(=O)[C@@H](C[C@H](O)[C@H](CC(C)C)NC(=O)[C@H](Cc1c[nH]cn1)N(C)C(=O)[C@H](Cc1ccccc1)NC(=O)[C@@H]1CCCN1C(=O)OC(C)(C)C)C(C)C)C(=O)NCc1ccccn1
–	200	CC(C)CC(NC(=O)[C@H](Cc1c[nH]cn1)NC(=O)[C@H](Cc1ccccc1)NC(=O)[C@@H]1CCCN1)C(O)CC(=O)N[C@@H](CC(C)C)C(=O)N[C@@H](Cc1ccccc1)C(N)=O (some centres undefined) (H-PFH[X1]LF-NH2)
1	–	CC[C@H](C)[C@H](NC(=O)C(O)C(CC(C)C)NC(=O)[C@H](Cc1c[nH]cn1)NC(=O)[C@H](Cc1ccccc1)NC(=O)[C@@H]1CCCN1C(=O)[C@H](CCCN=C(N)N)NC(=O)[C@H](CCCN=C(N)N)NC(=O)OCc1ccccc1)C(=O)N[C@@H](Cc1c[nH]cn1)C(=O)N[C@@H](CCCCNC(=O)OC(C)(C)C)C(=O)OC (some centres undefined) (Cbz-RRPFH[X3]IHK(Boc)-OMe)
0.31	–	CC(=O)N[C@@H](Cc1cn(C=O)c2ccccc12)C(=O)N1CCC[C@H]1C(=O)N[C@@H](Cc1ccccc1)C(=O)N[C@@H](Cc1c[nH]cn1)C(=O)N[C@@H](CC(C)C)C(O)C[C@H](C(N)=O)C(C)C (some centres undefined) (Ac-W(For)PFH-X4)
8300	–	CC(=O)N[C@@H](Cc1cnc[nH]1)C(=O)N1CCC[C@H]1C(=O)N[C@@H](Cc1ccccc1)C(=O)N[C@@H](Cc1cnc[nH]1)C(=O)N[C@@H](Cc1ccccc1)C(=O)N[C@@H](Cc1ccccc1)C(=O)N[C@H](C(=O)N[C@@H](Cc1cn(C=O)c2ccccc12)C(N)=O)C(C)C (Ac-HPFHFFVW(For)-NH2)
> 100000	–	CC(=O)N[C@H](Cc1cn(C=O)c2ccccc12)C(=O)N1CCC[C@H]1C(=O)N[C@@H](Cc1ccccc1)C(=O)N[C@@H](Cc1cnc[nH]1)C(=O)N[C@@H](Cc1ccccc1)C(=O)N[C@@H](Cc1ccccc1)C(=O)N[C@H](C(=O)N[C@@H](Cc1cn(C=O)c2ccccc12)C(N)=O)C(C)C
14	–	CC[C@H](C)[C@H](NC(=O)CC(O)[C@H](CC(C)C)NC(=O)[C@H](Cc1c[nH]cn1)NC(=O)[C@H](Cc1ccccc1)NC(=O)[C@@H]1CCCN1C(=O)[C@@H](Cc1cn(C=O)c2ccccc12)NC(C)=O)C(N)=O (some centres undefined)
–	370000	CC(C)CC(NC(=O)[C@@H](N)Cc1cnc[nH]1)C(O)CC(=O)N[C@@H](CC(C)C)C(=O)N[C@@H](Cc1ccccc1)C(N)=O (some centres undefined)
2100	–	CC(=O)N[C@@H](Cc1cn(C=O)c2ccccc12)C(=O)N1CCC[C@H]1C(=O)N[C@@H](Cc1ccccc1)C(=O)N[C@@H](Cc1cnc[nH]1)C(=O)N[C@@H](Cc1ccccc1)C(=O)N[C@@H](Cc1ccccc1)C(=O)N[C@H](C(N)=O)C(C)C (Ac-W(For)PFHFFV-NH2)
500	–	CC(=O)N[C@@H](Cc1cn(C=O)c2ccccc12)C(=O)N1CCC[C@H]1C(=O)N[C@@H](Cc1ccccc1)C(=O)N[C@@H](Cc1cnc[nH]1)C(=O)N[C@@H](Cc1ccccc1)C(=O)N[C@@H](Cc1ccccc1)C(=O)N[C@H](C(=O)N[C@@H](Cc1cn(C=O)c2ccccc12)C(N)=O)C(C)C
> 100000	–	CC(=O)N[C@@H](Cc1cn(C=O)c2ccccc12)C(=O)NCC(=O)N[C@@H](Cc1ccccc1)C(=O)N[C@@H](Cc1cnc[nH]1)C(=O)N[C@@H](Cc1ccccc1)C(=O)N[C@@H](Cc1ccccc1)C(=O)N[C@H](C(=O)N[C@@H](Cc1cn(C=O)c2ccccc12)C(N)=O)C(C)C (Ac-W(For)GFHFFVW(For)-NH2)
